Results from ChEMBL document CHEMBL1153726, “Synthesis and anticancer activity of sclerophytin-inspired hydroisobenzofurans” (Bioorg Med Chem Lett, 2009).

Assay: Antitumor activity against human KB3 cells after 96 hrs by MTT assay
Type: functional, cell-based
Conditions: KB3, 96 h
How it was run: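 Human KB-3 carcinoma cells exposed to increasing compound concentrations; viability read by MTT colorimetric assay after 96 h. Values are means of triplicate assays, expressed relative to untreated controls.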

Row | SMILES | IC50 [µM]
1 | C=C(C)[C@H]1CC=C(C)[C@@]2(O)[C@@H]1[C@H](c1cccc(Cl)c1Cl)O[C@@H]2C(=O)OCC | 5
2 | C=C(C)[C@H]1CC=C(C)C2=CO[C@@H](c3ccco3)[C@@H]21 | 2
3 | C=C(C)[C@H]1CC(=O)C(C)=C2[C@@H](C(=O)OCC)O[C@@H](c3cccc(Cl)c3Cl)[C@@H]21 | 5
4 | C=C(C)[C@H]1CC=C(C)[C@@]2(O)[C@@H]1[C@H](c1ccccn1)O[C@@H]2C(=O)OC | 100
5 | C=C(C)[C@H]1CC=C(C)[C@@]2(O)[C@@H]1[C@H](c1ccccc1Br)O[C@@H]2C(=O)OCC1CCCC1 | > 100
